NLRP3 yeast inh: blocks the NALP3 inflammasome reconstituted in yeast; Yeast reconstituted NLRP3/ASC/caspase-1, beta-gal luminescence, 24 h; inhibition, % at 10 µM; actives 0.39% (n = 330,000); AID 2825;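 active = inhibition of 50% or more; inactive = inhibition below 50%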;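 note: plate controls were induced DMSO wells for no effect and uninduced yeast grown without galactose for full effect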
Mdm2 MdmX PPI: disrupts the human Mdm2-MdmX interaction. O15151+Q00987. SaOS-2 split-luciferase Mdm2/MdmX complementation, luminescence. inhibition, % at 8 µM. actives 3% (n = 330,000). AID 485346;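 active = inhibition of at least 50% at 8 µM in the primary screen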
CSC inhib: cancer stem cell inhibition; cancer stem cell-like cells viability, luminescence; inhibition, % at 7.5 µM; actives 1.1% (n = 300,000); in the data active = inhibition above about 75%; tested in HMLE shEcad cells
Calb FLC: C. albicans growth modulation with fluconazole; C. albicans CaCi-2 + fluconazole, Alamar Blue growth, 48 h; growth inhibition, % (concentration not given with the values); actives 0.57% (n = 300,000); AID 1979;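 active = growth inhibition above about 58% in most replicates, limit read from the data, passing the limit was not always enough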;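 note: all wells also contain fluconazole at 8 µg/ml as a sub-toxic cotreatment; 0% = median of DMSO wells and 100% = median of geldanamycin control wells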
Beta cell apopt: blocks beta cell apoptosis | AID 435005 | protection from apoptosis, % (test concentration not listed) | actives 0.8% (n = 300,000) | INS-1E cytokine-induced death, ATP luminescence, 48 h; percent of positive-control rescue, neutral wells zero;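 active = Every replicate reaches about 75%, or at least half do and their mean reaches it too, limit read from the data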;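 note: 0% = cytokine-treated negative control wells and 100% = positive control rescue; higher means more ATP so stronger rescue from cytokine killing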
T cruzi inh: blocks replication of Trypanosoma cruzi | actives 1.4% (n = 300,000) | T. cruzi beta-gal in NIH3T3, luminescence, 90 h | inhibition, % (concentration not given with the values);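 active = mean inhibition across valid replicates above about 55%, limit read from the data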;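 note: signal also drops with host cell toxicity which is not excluded here; 0% = plate median of DMSO wells and 100% = zero luminescence signal; higher percent means less beta-gal luminescence so fewer parasites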
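Material: NIH/3T3 host cells with β-galactosidase reporter T. cruzi; Input: 5,000 host fibroblasts per well; Medium: DMEM, 2% fetal bovine serum; Compound: 50 nL DMSO compound solution per well; Schedule: 3 h host attachment, then at least 90 h co-culture; Detection: luminescent β-galactosidase signal after 60 min lysis.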
* marks the source's active call; other numbers are inactive results; x = not tested or not shown. The list is not random: actives were taken first. Their share in the collection is about 5.3%.

SMILES | NLRP3 yeast inh | Mdm2 MdmX PPI | CSC inhib | Calb FLC | Beta cell apopt | T cruzi inh
CC(C)Oc1cccc(C(=O)C2CCCN(Cc3cnc(N4CCOCC4)s3)C2)c1 (configuration not stated) | 32 | 22 | -11 | -5 | -2 | 59*
COc1ccc(N(C)S(=O)(=O)c2cccc(C(=O)Nc3nc4ccccc4[nH]3)c2)cc1 | 10 | 29 | 10 | 6 | 26 | -4
CN1CCN(C(c2cccnc2)c2ccc3cccnc3c2O)CC1 (configuration not stated) | 17 | 31 | 25 | 89* | 22 | 28
CCOC(=O)C1=C(Nc2cccc(Cl)c2)OCC1=O | 5 | 28 | 2 | -3 | -2 | -19
CCNC(=S)N/N=C/c1cccc(OCc2c(F)cccc2Cl)c1 | -4 | 36 | 32 | 11 | x | 59*
O=[N+]([O-])c1ccc(-c2c[nH]c(=S)[nH]2)cc1 | 11 | -22 | 0 | -20 | -1 | -9
CN(C)CCNc1nc2sc3c(c2c(=O)n1-c1ccccc1)CCCCC3 | 17 | 10 | 75* | 3 | -9 | 40
Cc1cc(C)n2nc(C(=O)Nc3ccc4c(c3)CCC4)nc2n1 | 6 | -4 | 0 | -8 | 5 | -2
CCOc1ccc(CN2CCN(Cc3cccc4nonc34)CC2CCO)cc1 (configuration not stated) | 7 | 18 | -9 | -2 | 0 | 60*
COC(=O)c1cc2ccsc2n1CC(=O)Nc1ccc(N(C)C)cc1 | 5 | 20 | -8 | -15 | 7 | 55*
Cc1oc(-c2cccs2)nc1CN1CCN(Cc2ccc(F)c(F)c2)C(CCO)C1 (configuration not stated) | 13 | 0 | 9 | 84* | 1 | 12
COc1cc(C(=O)NCCCN(C)C)ccc1OCC(=O)Nc1cccc(C(F)(F)F)c1 | -14 | 6 | 4 | -3 | x | 57*
O=C(NCCCSc1ccccc1)c1cc(Br)ccc1O | 38 | 38 | 80* | -3 | -10 | -3
CC(C)CCn1c(SC(C)C(=O)NC2CC2)nc2ccccc2c1=O (configuration not stated) | 11 | 16 | -8 | -5 | 2 | 9
O=C(O)c1ccc(Nc2cc(Cl)c3nonc3c2[N+](=O)[O-])cc1 | 9 | -21 | -1 | 36 | -1 | 1
Cc1ccc(NC(=S)Nc2cc(-c3ccccc3)[nH]n2)cc1Cl | 17 | 26 | 3 | -5 | 11 | x
O=C(CSc1oc(-c2cccs2)nc1S(=O)(=O)c1ccccc1)NC1CCCCC1 | 10 | 17 | x | -20 | -12 | 60*
CCCN(CCC)C(=O)C(CCC(=O)O)NC(=O)c1ccccc1 (configuration not stated) | 13 | 19 | -1 | x | 1 | -8
C(=N\Nc1ccccc1)/c1nc2ccccc2s1 | 37 | -164 | -7 | -33 | -6 | 1
FC(F)Sc1ccc(N=C2NN=C(c3ccc4c(c3)OCCO4)CS2)cc1 | 16 | -2 | 20 | 3 | 101* | 69*
COc1cc2c(cc1NC(=O)Nc1ccc(C)cc1)oc1ccccc12 | 5 | 8 | 88* | 1 | 7 | 15
COc1cccc2c(SCC(=O)N/N=C/c3ccccc3)cc(C)nc12 | 10 | 20 | 0 | 9 | -21 | -1
O=C(Nc1ccncc1)Nc1ccc(Cl)cc1Cl | 23 | -4 | 4 | 32 | 3 | 55*
CN1/C(=C\C(=O)c2ccco2)C(C)(C)c2ccccc21 | -10 | 12 | 36 | 0 | 99* | 31
CCOC(=O)Cc1csc(NC(=O)CSc2nnc(-c3ccc(OC)cc3)n2C)n1 | 4 | 12 | 1 | -14 | -3 | 70*
SMILES | NLRP3 yeast inh | Mdm2 MdmX PPI | CSC inhib | Calb FLC | Beta cell apopt | T cruzi inh
CCC(=O)C1CCCN(C(=O)CCc2nnc(-c3ccc4c(c3)OCO4)o2)C1 (configuration not stated) | 13 | -29 | 5 | -4 | -1 | -2
CCCn1c(NCc2ccccc2NS(=O)(=O)c2ccc(C)cc2)nc2ccccc21 | -2 | 32 | 75* | 5 | 17 | 43
CCCC[n+]1c2ccccc2cc2ccccc21 | 42 | 40 | 40 | 93* | 48 | 68*
Cc1cc(C(=O)NC2CCCc3c2cnn3-c2ccc(C)c(C)c2)n(C)n1 (configuration not stated) | 21 | 18 | 13 | -4 | 110* | -58
COc1cc2c(cc1NC(=O)CSc1nc3ccccc3[nH]1)oc1ccccc12 | 4 | 14 | 80* | -4 | 9 | 32
COc1ccccc1CNC(=O)C(=O)NCC1CCCN1S(=O)(=O)c1cccs1 (configuration not stated) | 13 | 15 | -21 | -4 | 2 | 62*
COc1ccccc1-n1nnnc1SCC(=O)NCC1CCCO1 (configuration not stated) | 22 | 10 | -5 | 1 | 2 | 7
CCN(Cc1ccc(O)cc1)CC1CCCN(CCc2cccc(F)c2)C1 (configuration not stated) | 14 | 16 | -1 | -4 | -4 | 61*
OCCCc1nc2ccccc2n1CCOc1ccccc1 | 16 | -1 | -2 | 13 | -2 | -44
O=C(CCNC(=O)c1ccc([N+](=O)[O-])cc1)NCc1ccccc1 | 18 | 0 | x | x | x | x
COC(=O)c1ccccc1NC(=O)CN1CCCCC1 | 10 | 7 | -7 | -28 | -3 | 7
CC(=S)/C=C1\Sc2ccccc2N1C | 31 | -5 | 2 | 117* | 13 | 69*
CC(C)(C)c1ccc(C(=O)Nc2ccc(C(=O)NCc3cccnc3)cc2)cc1 | 11 | -12 | 3 | 39 | 113* | 17
CCCCN(C)CCNC(=O)c1nn(-c2ccc(OC)cc2)c(=O)c2c1c1ccccc1n2C | 7 | 32 | -8 | 3 | -9 | 61*
CCOn1c(-n2nc(C)cc2C)nc2ccccc2c1=O | 0 | 30 | 5 | -2 | -5 | -33
Cc1ccc(NNC(=O)C(=O)N2CCCCC2)cc1 | 15 | -5 | 112* | 7 | x | 43
Cc1nn(-c2ccccc2)c(N2CCCC2)c1/C=N/NC(=O)c1cc2ccccc2cc1O | 18 | 36 | 44 | -3 | 4 | -5
CCOC(=O)c1sc2nc(CC(=O)OC)nc(N3CCN(c4ccc(OC)cc4)CC3)c2c1C | 12 | 1 | 23 | -5 | -3 | 63*
COc1ccc(C2/C=C\CN(C(=O)c3ccc(C)cc3)[C@H](Cc3ccccc3)C(=O)N2Cc2ccc(F)cc2)cc1 (some centres not stated) | 3 | 35 | 29 | 11 | 78* | 50
COc1ccc2[nH]c3c(c2c1)CCN1C(=O)C(CC(=O)NC(C)(C)C)C[C@H](C(=O)N2CCOCC2)[C@@]31CCC1CCCC1 (some centres not stated) | x | 12 | x | x | x | x
CC1(C(=O)N/N=C/c2ccc([N+](=O)[O-])o2)CC1(Br)Br (configuration not stated) | -4 | 22 | -14 | 92* | 2 | 50
Cc1nnc(-c2cccc(Br)c2)c2cn(-c3ccccc3)nc12 | 29 | 16 | -2 | 11 | 10 | 36
Cc1ccc(N2NC3(CCN(C(N)=O)CC3)NC2=O)cc1 | 13 | 24 | 12 | 106* | 2 | 3
